Here are results for five compounds from PMC7805566 (Medicinal Chemistry Research, 2021).

One series relates to M. tuberculosis H37Rv. Briefly: MIC against Mtb H37Rv, microplate alamar blue assay. It is filed as cell-based, Mycobacterium tuberculosis. To be noted: for MIC: Mycobacterium tuberculosis, H37RV. Background: Resazurin is reduced to fluorescent resorufin, in cell work by metabolically active cells.
A short description of series [1]: Microsomal stability, human liver microsomes. It is filed as in vitro ADME. The procedure, abridged:
(§1)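 The test compound, taken from a 10 mM DMSO stock and diluted to 100 μM in DMSO, was added to mouse or human liver microsomes and preincubated at 37 °C for 5 min. The reaction was started with buffer/NADPH working solution (5 mM); samples without NADPH were the negative controls. Aliquots at 0 and 30 min were quenched with internal standard, centrifuged at 4 °C, and measured by LC-MS/MS.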
For orientation: Liver microsomes are vesicles of endoplasmic reticulum, rich in cytochrome P450 enzymes.

Series [2] is described as follows: Microsomal stability, mouse liver microsomes. It is filed as in vitro ADME. The gist of the method:
as §1

The nature of series [3]: In vivo pharmacokinetic profiles in male ICR mice. To be noted: for AUC(0-t) / Cmax / Tmax / Vd / clearance / half-life / bioavailability: male, ICR, mouse, plasma; for bioavailability: oral. The procedure, abridged:
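SPF male ICR mice (22–23 g), three per route. Oral 10 mg/kg (1.0 mg/mL in 0.5% carboxymethyl cellulose/0.5% Tween 80); i.v. 2 mg/kg (0.4 mg/mL in 20% HP-β-CD with 4 mol/L HCl). Plasma extracted 20:1 with acetonitrile containing internal standard; LC-MS/MS, C18, isocratic acetonitrile/water 80:20 with 0.1% formic acid. Non-compartmental parameters; F = (AUCp.o.×dosei.v.)/(AUCi.v.×dosep.o.).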

Series [4] in a line: Metabolic stability in liver microsomes. It is filed as in vitro ADME. Conditions: mouse and human liver microsomes, without NADPH. The gist of the method: as §1
The conditions of series [5]: liver microsomes, previous reports ref 30; cited from earlier work.
Where [6] appears, read: Human (% remaining at 30 min) With NADPH, with NADPH.
Where [7] appears, read: Human (% remaining at 30 min) Without NADPH, without NADPH.
[8] abbreviates: Mouse (% remaining at 30 min) With NADPH, with NADPH.
Where [9] appears, read: Mouse (% remaining at 30 min) Without NADPH, without NADPH.

SMILES strings stand for the structures. In brackets after ≈: the same amount, converted by molar mass.

With `N#Cc1cc(C(F)(F)F)cc2c(=O)nc(N3CCN(CC4CCOC4)CC3)sc12` (centres unmarked) [Compound 1e, 4-Oxo-2-(4-((tetrahydrofuran-3-yl)methyl)piperazin-1-yl)-6-(trifluoromethyl)-4H-benzo[e][1,3]thiazine-8-carbonitrile], in the series with M. tuberculosis H37Rv (Mtb H37Rv MIC), the “loss of potency relative to cyclopentyl methyl 1c” value was 10 fold.

`O=c1nc(N2CCN(CC3CCCCC3)CC2)sc2c([N+](=O)[O-])cc(C(F)(F)F)cc12` [Macozinone, reference compound]: the share remaining at 0.5 h, 1 µM in series [1] (setting [6]) is 46.8%. Further, the share remaining at 0.5 h, 1 µM in series [1] (setting [7]) came to 101%. Besides, in series [2] (setting [8]), the amount remaining at 0.5 h, 1 µM was determined as 50.7%. Further, the amount remaining at 0.5 h, 1 µM in series [2] (setting [9]) is 102%. Besides, in series [3] (iv, 2 mg/kg), the AUC(0-t) was found to be 423 ng·h/mL, the peak level (Cmax) was 1230 ng/mL, the Tmax amounted to 1.98 min and the Vd was found to be 5.64 L/kg. In series [3] (iv, 2 mg/kg), this compound showed a clearance of 75.8 mL/min/kg and a half-life of 51.6 min. Also, in series [3] (10 mg/kg), the bioavailability stood at 16.7%. Also, in series [3] (po, 10 mg/kg), the AUC(0-t) was determined as 354 ng·h/mL, the concentration peaked (Cmax) at 251 ng/mL, the Tmax came out at 15 min and the half-life was 101 min. Moreover, in series [4], the “metabolism in the absence of NADPH (in words)” value was “neither macozinone nor 1d were metabolized”. Further, in series [5], the “half-life (metabolic stability)” value is 34 to 43 min.

As to `N#Cc1cc(C(F)(F)F)cc2c(=O)nc(N3CCN(CC4CCCC4)CC3)sc12` [Compound 1c, 2-(4-(cyclopentylmethyl)piperazin-1-yl)-4-oxo-6-(trifluoromethyl)-4H-benzo[e][1,3]thiazine-8-carbonitrile], in the series on M. tuberculosis H37Rv, the MIC was 0.2 µM (≈ 0.0845 µg/mL).

Take `N#Cc1cc(C(F)(F)F)cc2c(=O)nc(N3CCN(CC4COC4)CC3)sc12` [Compound 1f, 2-(4-(oxetan-3-ylmethyl)piperazin-1-yl)-4-oxo-6-(trifluoromethyl)-4H-benzo[e][1,3]thiazine-8-carbonitrile]: the “antimycobacterial activity (in words)” value in the series with M. tuberculosis H37Rv (Mtb H37Rv) was “inactive”.

In the case of `N#Cc1cc(C(F)(F)F)cc2c(=O)nc(N3CCN(CC4CCCCC4)CC3)sc12` [Compound 1d, 2-(4-(cyclohexylmethyl)piperazin-1-yl)-4-oxo-6-(trifluoromethyl)-4H-benzo[e][1,3]thiazine-8-carbonitrile], in series [1] (setting [6]), the fraction remaining at 0.5 h, 1 µM came out at 26.3%. For the same compound, in series [1] (setting [7]), the fraction remaining at 0.5 h, 1 µM was 102%. The compound also returned an MIC against M. tuberculosis H37Rv of 0.13 µM (≈ 0.0567 µg/mL). In series [2] (setting [8]), the fraction remaining at 0.5 h, 1 µM was 38.6%. In series [2] (setting [9]), the amount remaining at 0.5 h, 1 µM was 96.4%. Further, the “increase in the volume of distribution (V) relative to macozinone” value in series [3] (i.v. dosing, mice) stood at 2.0 fold. For the same compound, in series [3] (iv, 2 mg/kg), the AUC(0-t) is 445 ng·h/mL, the Cmax is 1340 ng/mL, the time to peak (Tmax) worked out at 1.98 min and the Vd is 11.3 L/kg. Moreover, in series [3] (iv, 2 mg/kg), the clearance came to 71.2 mL/min/kg and the half-life was 110 min. In series [3] (10 mg/kg), this compound yielded a bioavailability of 7.8%. In series [3] (po, 10 mg/kg), the AUC(0-t) amounted to 174 ng·h/mL, the Cmax is 110 ng/mL, the Tmax worked out at 15 min and the half-life was 104 min. In addition, in series [3] (mice), the “decrease of oral bioavailability relative to macozinone” value was “twofold”. In addition, in series [3] (oral dosing, male ICR mice), the maximum plasma concentration worked out at 240 nM. The “metabolism in the absence of NADPH (in words)” value in series [4] was “neither macozinone nor 1d were metabolized”. For the same compound, the “cytotoxicity (in words)” value in the series on Vero cells is listed as “no cytotoxicity”.

The AUC(0-t) is the area under the concentration-time curve up to a stated or last time point. Read a high AUC(0-t) as more exposure. The term Cmax denotes the maximum level reached in the sampled fluid or tissue. Broadly, the Tmax is the time from dosing to the highest level. By Vd is commonly meant a proportionality between amount in the body and measured concentration, not a real space. Broadly, the clearance is the volume of plasma or blood freed of the substance per unit of time. A lower clearance goes with a low capacity for elimination. By half-life is commonly meant the time in which the quantity being followed falls by half. Higher therefore signals slow decline. Broadly, the bioavailability is dose-corrected exposure relative to a reference, in per cent. Low readings indicate little systemic uptake, high ones much systemic uptake. One may read the MIC as the lowest concentration found to suppress growth. Low values mean a more susceptible organism, high ones a less susceptible organism.
